According to ChEMBL document CHEMBL3994666 (ACS Med Chem Lett, 2017):
Values after ≈ are worked out from the molar mass of the structure shown. Active and inactive are the calls of the source. No cut-off for these calls is given here.

Tests used:
[1] = target: T1, Proteasome subunit beta type-9 (Homo sapiens, UniProt P28065); test: Inhibition of LMP2 in human MOLT4 cell lysate after 1 hr by ELISA
T1 sequence (P28065 whole entry): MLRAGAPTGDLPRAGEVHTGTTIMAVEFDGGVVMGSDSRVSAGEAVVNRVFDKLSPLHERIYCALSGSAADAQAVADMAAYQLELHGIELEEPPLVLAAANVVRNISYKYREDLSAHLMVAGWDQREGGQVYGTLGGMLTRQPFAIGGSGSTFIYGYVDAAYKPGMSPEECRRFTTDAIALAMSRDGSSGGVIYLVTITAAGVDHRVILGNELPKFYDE
Procedure, shortened: (§1)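 ProCISE subunit-specific ELISA of proteasome catalytic active sites in cell lysate. Values are mean ± SD, n ≥ 2.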

[2] = target: T2, Proteasome subunit beta type-8 (Homo sapiens, UniProt P28062); test: Inhibition of LMP7 in human MOLT4 cell lysate after 1 hr by ELISA; procedure, shortened: as §1
T2 sequence (P28062 whole entry): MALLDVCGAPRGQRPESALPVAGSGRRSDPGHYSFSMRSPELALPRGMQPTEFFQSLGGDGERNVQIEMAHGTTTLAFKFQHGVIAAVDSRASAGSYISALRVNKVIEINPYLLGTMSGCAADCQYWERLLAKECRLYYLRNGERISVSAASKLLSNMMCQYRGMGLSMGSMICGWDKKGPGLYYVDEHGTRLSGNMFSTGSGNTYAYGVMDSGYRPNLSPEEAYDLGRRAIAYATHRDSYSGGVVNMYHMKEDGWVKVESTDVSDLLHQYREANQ

[3] = Stability in Balb/c mouse liver S9 fraction assessed as compound remaining at 1 uM incubated for 90 mins in absence of NADPH by LC-MS/MS analysis; type: ADME, tissue-based; conditions: read-out: Stability
Procedure, shortened: (§2)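 Compound incubated with liver S9 fraction for 90 min without NADPH. Values are mean ± SD, n ≥ 3.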

[4] = Stability in Sprague-Dawley rat liver S9 fraction assessed as compound remaining at 1 uM incubated for 90 mins in absence of NADPH by LC-MS/MS analysis; type: ADME, tissue-based; conditions: read-out: Stability; procedure, shortened: as §2
[5] = Stability in human liver S9 fraction assessed as compound remaining at 1 uM incubated for 90 mins in absence of NADPH by LC-MS/MS analysis; type: ADME, tissue-based; conditions: read-out: Stability; procedure, shortened: as §2
[6] = Solubility of the compound in phosphate buffer at pH 7.2 at 10 mg/ml after 24 hrs by UV-HPLC method; type: physicochemical
Procedure, shortened: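 Solubility measured at pH 7.2. Values are mean ± SD, n = 2.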

[7] = target: T3, Proteasome subunit beta type-10 (Homo sapiens, UniProt P40306); test: Inhibition of MECL1 in human MOLT4 cell lysate after 1 hr by ELISA
T3 sequence (P40306 whole entry): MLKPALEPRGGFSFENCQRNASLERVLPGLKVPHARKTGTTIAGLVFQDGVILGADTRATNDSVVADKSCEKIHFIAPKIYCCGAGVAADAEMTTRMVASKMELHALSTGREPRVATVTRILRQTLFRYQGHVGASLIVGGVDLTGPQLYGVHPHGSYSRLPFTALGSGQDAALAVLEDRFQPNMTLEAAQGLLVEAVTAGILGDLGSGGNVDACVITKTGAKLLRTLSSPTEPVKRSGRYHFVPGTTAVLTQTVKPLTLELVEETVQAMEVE

[8] = target: T4, Proteasome Macropain subunit MB1 (Homo sapiens, UniProt P28074); test: Inhibition of proteasome beta5 in human MOLT4 cell lysate after 1 hr by ELISA; procedure, shortened: as §1
T4 sequence (P28074 whole entry): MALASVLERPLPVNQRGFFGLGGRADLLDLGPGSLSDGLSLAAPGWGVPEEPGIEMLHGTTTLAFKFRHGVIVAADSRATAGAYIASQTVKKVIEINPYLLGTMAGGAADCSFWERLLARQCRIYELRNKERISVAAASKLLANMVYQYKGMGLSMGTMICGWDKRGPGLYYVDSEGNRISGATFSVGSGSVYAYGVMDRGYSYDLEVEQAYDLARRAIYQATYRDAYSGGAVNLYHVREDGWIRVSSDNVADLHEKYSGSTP

PBMC [9] = test: Anti-inflammatory activity in human PBMC assessed as inhibition of LPS-induced Il-1b production pretreated for 1 hr followed by LPS stimulation measured after 20 hrs; type: functional, cell-based
PBMC [10] = test: Anti-inflammatory activity in human PBMC assessed as inhibition of LPS-induced GMCSF production pretreated for 1 hr followed by LPS stimulation measured after 20 hrs; type: functional, cell-based
Mus musculus [11] = test: In vivo inhibition of LMP2 in Balb/c mouse heart at >1 mg/kg, iv administered as single bolus dose using 10% EtOH/25% PEG300 formulation after 1 hr by ELISA relative to control; type: functional
PBMC [12] = test: Anti-inflammatory activity in human PBMC assessed as inhibition of LPS-induced IL-12/23 p40 production pretreated for 1 hr followed by LPS stimulation measured after 20 hrs; type: functional, cell-based
PBMC [13] = test: Anti-inflammatory activity in human PBMC assessed as inhibition of LPS-induced TNF-alpha production pretreated for 1 hr followed by LPS stimulation measured after 20 hrs; type: functional, cell-based
PBMC [14] = test: Cytotoxicity against human PBMC assessed as decrease in cell viability by CellTiter-Glo assay; type: cell-based
Procedure, shortened: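 PBMC viability read out with CellTiter-Glo. IC50 derived from the viability signal.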

Mus musculus [15] = test: In vivo inhibition of LMP2 in Balb/c mouse assessed as residual activity in blood at 1 mg/kg, iv administered as single bolus dose using 10% EtOH/25% PEG300 formulation after 1 hr by ELISA relative to control; type: functional
Procedure, shortened: (§3)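 Mice dosed intravenously at nominal doses. Blood collected 1 h later and proteasome active-site activity (LMP2, LMP7, β5) measured by ProCISE subunit-specific ELISA. Expressed as % activity remaining relative to control.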

PBMC [16] = test: Anti-inflammatory activity in human PBMC assessed as inhibition of LPS-induced IL-8 production pretreated for 1 hr followed by LPS stimulation measured after 20 hrs; type: functional, cell-based
PBMC [17] = test: Anti-inflammatory activity in human PBMC assessed as inhibition of LPS-induced IL-6 production pretreated for 1 hr followed by LPS stimulation measured after 20 hrs; type: functional, cell-based
Mus musculus [18] = test: In vivo inhibition of proteasome beta5 in Balb/c mouse assessed as residual activity in blood at 1 mg/kg, iv administered as single bolus dose using 10% EtOH/25% PEG300 formulation after 1 hr by ELISA relative to control; type: functional; procedure, shortened: as §3
Mus musculus [19] = test: In vivo inhibition of LMP2 in Balb/c mouse kidney at >1 mg/kg, iv administered as single bolus dose using 10% EtOH/25% PEG300 formulation after 1 hr by ELISA relative to control; type: functional
Mus musculus [20] = test: In vivo inhibition of LMP2 in Balb/c mouse liver at >1 mg/kg, iv administered as single bolus dose using 10% EtOH/25% PEG300 formulation after 1 hr by ELISA relative to control; type: functional
Mus musculus [21] = test: In vivo inhibition of LMP2 in Balb/c mouse brain at >1 mg/kg, iv administered as single bolus dose using 10% EtOH/25% PEG300 formulation after 1 hr by ELISA; type: functional, organism-based
Mus musculus [22] = test: In vivo inhibition of LMP7 in Balb/c mouse assessed as residual activity in blood at 1 mg/kg, iv administered as single bolus dose using 10% EtOH/25% PEG300 formulation after 1 hr by ELISA relative to control; type: functional; procedure, shortened: as §3
Mus musculus [23] = test: In vivo inhibition of LMP2 in Balb/c mouse assessed as residual activity in blood at 2 mg/kg, iv administered as single bolus dose using 10% EtOH/25% PEG300 formulation after 1 hr by ELISA relative to control; type: functional; procedure, shortened: as §3
Mus musculus [24] = test: In vivo inhibition of proteasome beta5 in Balb/c mouse assessed as residual activity in blood at 2 mg/kg, iv administered as single bolus dose using 10% EtOH/25% PEG300 formulation after 1 hr by ELISA relative to control; type: functional; procedure, shortened: as §3
Mus musculus [25] = test: In vivo inhibition of LMP7 in Balb/c mouse assessed as residual activity in blood at 2 mg/kg, iv administered as single bolus dose using 10% EtOH/25% PEG300 formulation after 1 hr by ELISA relative to control; type: functional; procedure, shortened: as §3
Mus musculus [26] = test: In vivo inhibition of proteasome beta5 in Balb/c mouse assessed as residual activity in blood at 1 mg/kg, iv administered as single bolus dose using PEG300/WFI formulation after 1 hr by ELISA relative to control; type: functional; procedure, shortened: as §3
Mus musculus [27] = test: In vivo inhibition of LMP2 in Balb/c mouse assessed as residual activity in blood at 1 mg/kg, iv administered as single bolus dose using PEG300/WFI formulation after 1 hr by ELISA relative to control; type: functional; procedure, shortened: as §3
Mus musculus [28] = test: In vivo inhibition of LMP7 in Balb/c mouse assessed as residual activity in blood at 1 mg/kg, iv administered as single bolus dose using PEG300/WFI formulation after 1 hr by ELISA relative to control; type: functional; procedure, shortened: as §3

| Compound | IC50 [1] [µM] | IC50 [2] [µM] | remaining at 1.5 h, 1 µM [3] [%] | remaining at 1.5 h, 1 µM [4] [%] | remaining at 1.5 h, 1 µM [5] [%] | solubility at 24 h [6] [µg/mL] | IC50 [7] [µM] | IC50 [8] [µM] | IC50 (PBMC [9]) [µM] | IC50 (PBMC [10]) [µM] | IC50 (PBMC [12]) [µM] | IC50 (PBMC [13]) [µM] | IC50 (PBMC [14]) [µM] | IC50 (PBMC [16]) [µM] | IC50 (PBMC [17]) [µM] | other results |
| --- | --- | --- | --- | --- | --- | --- | --- | --- | --- | --- | --- | --- | --- | --- | --- | --- |
| C[C@H](NC(=O)c1cccc(=O)[nH]1)C(=O)N[C@@H](Cc1ccccc1)C(=O)[C@@]1(C)CO1 | 0.112 | 44.6 | 85.1 | 58.8 | 25.3 | 7520 (≈ 18.9 mM) | > 250 | 42.5 |  |  |  |  |  |  |  |  |
| C[C@]1(C(=O)[C@H](Cc2ccccc2)NC(=O)[C@H](CO)NC(=O)c2cccc(=O)[nH]2)CO1 | 0.051 | 4.27 | 90.9 | 92.3 | 81.5 | 6640 (≈ 16.1 mM) | > 250 | 6.89 | > 25 | > 25 | > 9.7 | > 25 | > 25 | > 25 | > 19.2 | inhibition (INH) (Mus musculus [11]): >50%; Activity (Mus musculus [15]): 31.1%; Activity (Mus musculus [18]): 101.7%; inhibition (INH) (Mus musculus [19]): >50%; inhibition (INH) (Mus musculus [20]): >50%; inhibition (Mus musculus [21]): inactive; Activity (Mus musculus [22]): 102.5% |
| COc1ccc(C[C@H](NC(=O)c2cccc(=O)[nH]2)C(=O)N[C@@H](Cc2ccccc2)C(=O)[C@@]2(C)CO2)cc1 | 0.14 | 4.81 | 0.4 | 8 | 1.1 | 166 (≈ 0.33 mM) | > 250 | 18.2 | > 25 | > 25 | > 5.6 | > 25 | > 25 | > 25 | > 15.8 | Activity (Mus musculus [23]): 83%; Activity (Mus musculus [24]): 90.7%; Activity (Mus musculus [25]): 98.3% |
| COc1ccc(C[C@H](NC(=O)[C@H](C)NC(=O)CN2CCOCC2)C(=O)N[C@@H](Cc2ccccc2)C(=O)[C@@]2(C)CO2)cc1 |  |  | 106 | 23.3 | 8.6 | 461 (≈ 0.794 mM) |  |  | 1.47 | 0.22 | 0.12 | 0.56 | 3.4 | 1.11 | 0.24 | Activity (Mus musculus [26]): 99.8%; Activity (Mus musculus [27]): 95%; Activity (Mus musculus [28]): 65.3% |
